ChEMBL document CHEMBL3997850 (ACS Med Chem Lett, 2017)

Key:
Mus musculus [1] = test: Toxicity in mouse assessed as effect on food consumption up to 2000 mg/kg/day after 28 days; format: organism-based; details: in vivo, 672 h
Canis familiaris [2] = test: Toxicity in dog assessed as effect on food consumption up to 500 mg/kg/day after 28 days; format: organism-based, Canis lupus familiaris; details: in vivo, 672 h
[3] = AUC in mouse CT26 cells allografted immunocompetent Balb/c mouse model at 30 mg/kg, po by LC/MS/MS analysis; format: ADME, organism-based; details: in vivo
[4] = Volume of distribution at steady state in cynomolgus monkey at 4 mg/kg, iv or 10 mg/kg, po by LC/MS/MS analysis; format: ADME, organism-based, Macaca fascicularis; details: in vivo, read-out: Vdss
Method in brief: (§1)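 Male cynomolgus monkeys given 4 mg/kg IV (5% DMAC, 40% propylene glycol in saline) or 10 mg/kg orally (0.5% methylcellulose). EDTA plasma collected pre-dose through 24 h. Acetonitrile protein precipitation, then LC/MS/MS quantification, linear 2–10000 nM. PK parameters by standard non-compartmental methods.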

Canis familiaris [5] = test: Toxicity in dog up to 500 mg/kg/day after 28 days by histopathology test; format: organism-based, Canis lupus familiaris; details: in vivo, 672 h
[6] = Half life in beagle dog at 5 mg/kg, iv by LC/MS/MS analysis; format: ADME, organism-based, Canis lupus familiaris; details: in vivo
Method in brief: (§2)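 Male beagle dogs dosed 5 mg/kg IV in 10% DMAC in saline or 10 mg/kg oral in 5% DMAC in 0.5% methylcellulose. EDTA blood taken from pre-dose to 24 h and spun to plasma. Plasma proteins precipitated with acetonitrile, then LC/MS/MS (linear 2–10000 nM, 0.1 mL plasma). Parameters derived by non-compartmental analysis.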

[7] = target: Voltage-gated inwardly rectifying potassium channel KCNH2 (Homo sapiens, UniProt Q12809); test: Inhibition of human ERG by patch clamp method
Mus musculus [8] = test: Toxicity in mouse up to 2000 mg/kg/day after 28 days by clinical pathology test; format: organism-based; details: in vivo, 672 h
[9] = Half life in cynomolgus monkey at 4 mg/kg, iv by LC/MS/MS analysis; format: ADME, organism-based, Macaca fascicularis; details: in vivo; method in brief: as §1
[10] = Oral bioavailability in rat at 5 mg/kg by LC/MS/MS analysis; format: ADME, organism-based; details: in vivo
Method in brief: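 Male rats, 5 mg/kg IV in 10% DMAC/saline or 5 mg/kg oral in 0.5% aqueous methylcellulose. Plasma (EDTA) sampled pre-dose to 24 h. Quantified by acetonitrile precipitation and LC/MS/MS (2–10000 nM range, 0.1 mL). Non-compartmental analysis of concentration–time data.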

Cytochrome P450 2C8 = target: T1, Cytochrome P450 2C8 (Homo sapiens, UniProt P10632); test: Inhibition of recombinant human CYP2C8 assessed as decrease in conversion of dibenzylfluoresein to fluorescein by fluorimetric method; format: ADME; details: recombinant enzyme
T1 sequence (P10632 whole entry): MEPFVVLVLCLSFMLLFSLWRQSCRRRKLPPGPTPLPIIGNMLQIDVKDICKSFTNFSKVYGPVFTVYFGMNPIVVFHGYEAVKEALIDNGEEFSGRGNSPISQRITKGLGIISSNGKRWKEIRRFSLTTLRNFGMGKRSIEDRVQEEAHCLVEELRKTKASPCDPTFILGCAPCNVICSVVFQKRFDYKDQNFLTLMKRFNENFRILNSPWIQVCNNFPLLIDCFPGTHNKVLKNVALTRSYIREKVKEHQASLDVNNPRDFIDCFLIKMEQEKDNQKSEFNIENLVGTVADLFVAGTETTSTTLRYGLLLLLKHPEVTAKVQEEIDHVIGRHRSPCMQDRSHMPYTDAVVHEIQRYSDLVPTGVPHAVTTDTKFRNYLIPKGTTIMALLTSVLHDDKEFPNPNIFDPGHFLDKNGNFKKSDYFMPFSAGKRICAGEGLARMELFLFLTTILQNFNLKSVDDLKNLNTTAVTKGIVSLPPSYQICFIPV
Method in brief: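 Recombinant human CYP2C8; dibenzylfluorescein at Km concentration converted to fluorescein, measured fluorimetrically. Inhibitor range 0–25 µM.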

[11] = Half life in beagle dog at 10 mg/kg, po by LC/MS/MS analysis; format: ADME, organism-based, Canis lupus familiaris; details: in vivo; method in brief: as §2
[12] = Volume of distribution at steady state in beagle dog at 5 mg/kg, iv or 10 mg/kg, po by LC/MS/MS analysis; format: ADME, organism-based, Canis lupus familiaris; details: in vivo, read-out: Vdss; method in brief: as §2
Cytochrome P450 1A2 = target: T2, Cytochrome P450 1A2 (Homo sapiens, UniProt P05177); test: Inhibition of recombinant human CYP1A2 assessed as decrease in hydroxylation of 7-benzyloxy-4-trifluoromethyl-coumarin by fluorescence assay; format: ADME; details: recombinant enzyme
T2 sequence (P05177 whole entry): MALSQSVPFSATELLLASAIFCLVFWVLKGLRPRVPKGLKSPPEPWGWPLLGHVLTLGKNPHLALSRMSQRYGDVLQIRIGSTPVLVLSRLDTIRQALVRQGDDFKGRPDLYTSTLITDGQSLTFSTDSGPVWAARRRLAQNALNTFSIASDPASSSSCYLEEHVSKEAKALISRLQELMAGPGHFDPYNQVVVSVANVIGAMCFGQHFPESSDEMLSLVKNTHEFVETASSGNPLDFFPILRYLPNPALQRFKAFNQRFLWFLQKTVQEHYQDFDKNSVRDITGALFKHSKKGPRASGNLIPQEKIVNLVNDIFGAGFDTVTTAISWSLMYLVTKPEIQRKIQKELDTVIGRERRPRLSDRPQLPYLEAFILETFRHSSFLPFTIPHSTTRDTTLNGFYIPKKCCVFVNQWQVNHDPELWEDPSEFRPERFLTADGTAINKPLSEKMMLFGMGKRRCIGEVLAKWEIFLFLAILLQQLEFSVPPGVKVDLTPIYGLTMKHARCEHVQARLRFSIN
Method in brief: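 Recombinant human CYP1A2 or CYP3A4 with 7-benzyloxy-4-trifluoromethyl-coumarin at Km concentration; hydroxylation read by fluorescence. Inhibitor tested at 0–25 µM.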

[13] = target: T3, Nuclear receptor subfamily 1 group I member 2 (Homo sapiens, UniProt O75469); test: Induction of PXR (unknown origin) expressed in human HepG2 cells after 24 hrs by dual-glo luciferase reporter gene assay; format: ADME, cell-based
T3 sequence (O75469 whole entry): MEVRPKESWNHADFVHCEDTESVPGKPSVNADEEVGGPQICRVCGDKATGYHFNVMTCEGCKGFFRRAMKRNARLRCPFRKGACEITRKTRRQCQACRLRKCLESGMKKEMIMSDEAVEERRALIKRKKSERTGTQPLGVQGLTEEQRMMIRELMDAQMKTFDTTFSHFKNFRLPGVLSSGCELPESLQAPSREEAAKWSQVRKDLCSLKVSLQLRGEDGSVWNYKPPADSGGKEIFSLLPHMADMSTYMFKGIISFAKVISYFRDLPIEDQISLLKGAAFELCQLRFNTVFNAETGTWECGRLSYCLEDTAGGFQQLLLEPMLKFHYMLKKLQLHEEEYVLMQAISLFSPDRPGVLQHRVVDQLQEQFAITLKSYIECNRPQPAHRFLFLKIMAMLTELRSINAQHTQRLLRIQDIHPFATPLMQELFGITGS
Method in brief: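 HepG2 cells transfected with human or rat PXR/CYP3A4 reporter, grown 24 h in phenol-red-free MEM with 2 mM L-glutamine and 10% charcoal-stripped FBS at 37 °C, 5% CO2. Compound added at 10 µM final with 0.6% DMSO for 24 h. Dual-Glo firefly then Renilla luminescence read; firefly/Renilla ratio normalized to control-compound wells as % induction.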

Sequence of Voltage-gated inwardly rectifying potassium channel KCNH2 (Q12809 whole entry): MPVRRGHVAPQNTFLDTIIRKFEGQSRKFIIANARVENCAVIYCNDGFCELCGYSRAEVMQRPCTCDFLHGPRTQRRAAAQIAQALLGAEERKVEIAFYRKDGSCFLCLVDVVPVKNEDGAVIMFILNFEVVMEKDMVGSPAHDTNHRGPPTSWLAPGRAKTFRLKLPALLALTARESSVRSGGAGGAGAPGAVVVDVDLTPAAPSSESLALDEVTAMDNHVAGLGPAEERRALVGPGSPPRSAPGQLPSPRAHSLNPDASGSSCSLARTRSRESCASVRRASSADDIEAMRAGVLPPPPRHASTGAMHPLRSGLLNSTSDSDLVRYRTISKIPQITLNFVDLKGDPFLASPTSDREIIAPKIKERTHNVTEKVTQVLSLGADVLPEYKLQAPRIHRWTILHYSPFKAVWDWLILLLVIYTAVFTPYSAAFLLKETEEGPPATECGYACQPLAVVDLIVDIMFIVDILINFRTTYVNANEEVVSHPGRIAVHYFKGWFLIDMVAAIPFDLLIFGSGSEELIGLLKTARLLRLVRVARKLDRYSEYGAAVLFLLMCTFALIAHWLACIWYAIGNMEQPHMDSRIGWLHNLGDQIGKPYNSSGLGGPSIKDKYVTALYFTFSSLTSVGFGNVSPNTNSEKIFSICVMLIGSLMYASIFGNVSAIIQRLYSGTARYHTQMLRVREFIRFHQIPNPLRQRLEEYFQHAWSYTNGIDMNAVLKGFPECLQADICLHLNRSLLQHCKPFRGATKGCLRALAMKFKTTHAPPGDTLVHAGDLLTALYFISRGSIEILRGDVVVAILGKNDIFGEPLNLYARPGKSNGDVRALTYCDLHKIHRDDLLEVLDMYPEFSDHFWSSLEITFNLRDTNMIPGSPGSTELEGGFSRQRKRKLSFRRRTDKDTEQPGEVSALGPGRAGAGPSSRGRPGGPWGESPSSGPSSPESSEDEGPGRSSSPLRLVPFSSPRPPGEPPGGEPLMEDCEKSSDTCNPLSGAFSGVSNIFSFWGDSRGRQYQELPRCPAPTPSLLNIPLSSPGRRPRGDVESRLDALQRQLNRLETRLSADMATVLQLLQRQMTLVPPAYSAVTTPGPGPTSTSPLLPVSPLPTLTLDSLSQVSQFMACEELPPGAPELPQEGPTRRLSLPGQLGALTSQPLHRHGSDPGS

AUC [3]: 15 µM·h | Vd [4]: 1.8 L/kg | half-life [6]: 3.1 h | half-life [9]: 3.3 h | bioavailability [10]: 11% | inhibition (INH) (Cytochrome P450 2C8): Not Active | half-life [11]: 4.9 h | Vd [12]: 0.7 L/kg | inhibition (INH) (Cytochrome P450 1A2): Not Active | Activity [13]: Not Active
SMILES: NS(=O)(=O)NCCNc1nonc1C(=NO)Nc1ccc(F)c(Br)c1 [EPACADOSTAT]
Activity (Mus musculus [1]): Non-Toxic | Activity (Canis familiaris [2]): Non-Toxic | Activity (Canis familiaris [5]): Non-Toxic | inhibition (INH) [7]: Not Active | Activity (Mus musculus [8]): Non-Toxic
